Reference: ChEMBL document CHEMBL1131501, “Cytotoxic activities of Mannich bases of chalcones and related compounds” (J Med Chem, 1998)

Assays:
Type in all cases: functional, cell-based
Homo sapiens [1] = species on record: Homo sapiens; experiment: Concentration required to inhibit 50% growth of human Molt 4/C8 T-lymphocyte cells; settings: Molt4/C8
L1210 = experiment: Concentration required to inhibit 50% growth of L1210 leukemia cells; settings: Mus musculus
Homo sapiens [2] = species on record: Homo sapiens; experiment: Concentration required to inhibit 50% growth of Human CEM T-lymphocytes cells; settings: CCRF-CEM
P388 = experiment: Inhibition of proliferation of murine P388 cells; settings: Mus musculus
Tumor Cell line = experiment: Evaluation for cytotoxicity to human tumor cell lines.
Summary of the method: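 Panel of about 55-60 human tumor lines (leukemia, melanoma, non-small cell lung, colon, CNS, ovarian, renal, prostate, breast) exposed to 10⁻⁸ to 10⁻⁴ M. Growth inhibition was read as intact-cell recovery relative to vehicle control after 48 h.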

SMILES | IC50 (Homo sapiens [1]) [µM] | IC50 (L1210) [µM] | IC50 (Homo sapiens [2]) [µM] | IC50 (P388) [µM] | IC50 (Tumor Cell line) [µM]
COc1ccc(/C=C/C(=O)c2ccc(OC(=O)/C=C/c3ccccc3)cc2)cc1 | 27.9 | 39.5 | 10.8 | 10.2 | –
O=C(/C=C/c1ccc([N+](=O)[O-])cc1)c1ccc(O)cc1 | 5.94 | 7.32 | 2.23 | 13.1 | –
COc1ccc(/C=C/C(=O)c2ccc(O)cc2)cc1 | 27.9 | 32.2 | 5.9 | 8.7 | –
O=C(/C=C/c1ccccc1Cl)c1ccc(O)cc1 | 18.2 | 24.5 | 13.9 | 6.85 | –
O=C(/C=C/c1ccc(O)cc1)c1ccc(Cl)c(Cl)c1 | 10.8 | 33.8 | 20 | 8.53 | –
O=C(/C=C/c1ccc(Cl)cc1Cl)c1ccc(O)cc1 | 13.9 | 25.2 | 10.2 | 7.89 | –
O=C(/C=C/c1ccc(/C=C/C(=O)c2ccc(O)cc2)cc1)c1ccc(O)cc1 | 30.3 | 395 | 78.6 | 0.564 | 93.3
CN(C)Cc1cc(C(=O)/C=C/c2cc(F)ccc2F)cc(CN(C)C)c1O | 15.4 | 15.9 | 2.91 | 8.86 | –
CN(C)Cc1cc(/C=C/C(=O)c2ccc(Br)cc2)cc(CN(C)C)c1O | 39.2 | 32.3 | 21.9 | 15.1 | –
COc1ccc(/C=C/C(=O)c2cc(CN(C)C)c(O)c(CN(C)C)c2)cc1 | 25.3 | 25.8 | 14.8 | 44.1 | 29.5
CN(C)Cc1cc(C(=O)/C=C/c2ccccc2)cc(CN(C)C)c1O | 20.7 | 17.7 | 19.6 | 29.6 | 21.9
CN(C)Cc1cc(C(=O)/C=C/c2ccc(C(F)(F)F)cc2)cc(CN(C)C)c1O | 8.3 | 8.14 | 1.56 | 3.67 | –
O=C(/C=C/c1ccccc1)c1cc(CN2CCOCC2)c(O)c(CN2CCOCC2)c1 | 17.2 | 15.7 | 6.11 | 10.3 | 14.5
CN(C)Cc1cc(C(=O)/C=C/c2ccccc2Cl)cc(CN(C)C)c1O | 7.13 | 6.84 | 8.08 | 13.2 | 9.55
CN(C)Cc1cc(C(=O)/C=C/c2ccc(/C=C/C(=O)c3cc(CN(C)C)c(O)c(CN(C)C)c3)cc2)cc(CN(C)C)c1O | – | – | – | – | 26.9
CN(C)Cc1cc(C(=O)/C=C/c2ccc(F)cc2)cc(CN(C)C)c1O | 17.2 | 16.9 | 13.8 | 26.9 | 20
CN(C)Cc1cc(C(=O)/C=C/c2ccc(Br)cc2)cc(CN(C)C)c1O | 8.42 | 7.09 | 4.78 | 10.9 | 6.31
CN(C)Cc1cc(/C=C/C(=O)c2ccc(Cl)c(Cl)c2)cc(CN(C)C)c1O | 12.4 | 9.32 | 10.4 | 5.45 | –
Cc1ccc(/C=C/C(=O)c2cc(CN(C)C)c(O)c(CN(C)C)c2)cc1 | 40.2 | 40.1 | 35.2 | 30.8 | 17.8
CN(C)Cc1cc(C(=O)/C=C/c2ccc(Cl)cc2Cl)cc(CN(C)C)c1O | 5.74 | 5.28 | 4.87 | 5.44 | 3.09
CN(C)Cc1cc(C(=O)/C=C/c2ccc(Cl)cc2)cc(CN(C)C)c1O | 8.41 | 8.33 | 6.48 | 13.7 | 10
CN(C)Cc1cc(C(=O)/C=C/c2ccc(O)cc2)cc(CN(C)C)c1O | 44.3 | 54 | 39.1 | > 50 | 39.8

SMILES | IC50 (Homo sapiens [1]) [µM] | IC50 (L1210) [µM] | IC50 (Homo sapiens [2]) [µM] | IC50 (P388) [µM] | IC50 (Tumor Cell line) [µM]
CN(C)Cc1cc(C(=O)/C=C/c2c(F)cccc2Cl)cc(CN(C)C)c1O | 7.92 | 8.29 | 7.74 | – | 9.12
CN(C)Cc1cc(C(=O)/C=C/c2ccc([N+](=O)[O-])cc2)cc(CN(C)C)c1O | 4.82 | 8.73 | 1.75 | 17.7 | 8.91
CN(C)Cc1cc(C(=O)/C=C/c2ccc(Cl)c(Cl)c2)cc(CN(C)C)c1O | 6.99 | 2.49 | 2.48 | 5.09 | 2.35
CN(C)Cc1cc(C(=O)/C=C/c2cccc(Cl)c2)cc(CN(C)C)c1O | 5.75 | 5.96 | 2.68 | 8.66 | 4.68
CN(C)Cc1cc(C(=O)/C=C/c2c(Cl)cccc2Cl)cc(CN(C)C)c1O | 5.38 | 3.83 | 4.33 | 5.92 | 5.88
CN(C)Cc1cc(/C=C/C(=O)c2ccccc2)cc(CN(C)C)c1O | 98 | 108 | 22.1 | > 50 | –
O=C(/C=C/c1ccc(Br)cc1)c1ccc(O)cc1 | 6.07 | 13.2 | 1.98 | 16.6 | –
O=C(/C=C/c1ccc(Cl)cc1)c1ccc(O)cc1 | 6.91 | 9.07 | 3.47 | 3.67 | –
O=C(/C=C/C=C/c1ccccc1)c1ccc(O)cc1 | 30.8 | 33.8 | 10 | 8.83 | –
O=C(/C=C/c1cccc(Cl)c1)c1ccc(O)cc1 | 6.8 | 21.2 | 5.4 | 2.82 | –
O=C(/C=C/c1ccc(Cl)c(Cl)c1)c1ccc(O)cc1 | 5.66 | 13.1 | 1.71 | 11.7 | –
O=C(/C=C/c1cc(F)ccc1F)c1ccc(O)cc1 | 7.88 | 12.2 | 3.57 | 0.864 | –
O=C(/C=C/c1ccccc1)Oc1ccc(C(=O)/C=C/c2ccc(Cl)cc2)cc1 | 220 | 265 | 45.3 | 3.82 | –
Cc1ccc(/C=C/C(=O)c2ccc(O)cc2)cc1 | 25.4 | 24.7 | 11.3 | 5.51 | –
O=C(/C=C/c1c(Cl)cccc1Cl)c1ccc(O)cc1 | 5.15 | 5.15 | 1.36 | 3.17 | –
O=C(/C=C/c1ccc(C(F)(F)F)cc1)c1ccc(O)cc1 | 6.33 | 13 | 1.88 | 2.49 | –
O=C(/C=C/c1ccccc1)Oc1ccc(C(=O)/C=C/c2ccccc2)cc1 | 39.2 | 46.5 | 13.2 | 4.62 | –
O=C(/C=C/c1ccc(F)cc1)c1ccc(O)cc1 | 16.1 | 15.7 | 3.3 | 8.55 | –
N[C@@H](Cc1ccc(N(CCCl)CCCl)cc1)C(=O)O | – | – | – | – | 26.3
O=C(/C=C/c1ccccc1)c1ccc(O)cc1 [4'-HYDROXYCHALCONE] | 13.1 | 23.5 | 14.7 | 3.12 | –
O=C(/C=C/c1ccc(O)cc1)c1ccccc1 [4-HYDROXYCHALCONE] | 8.58 | 37.9 | 9.31 | 14.3 | –
O=C(/C=C/c1ccccc1)c1ccccc1 [CHALCONE] | 12.7 | 41.4 | 12.5 | 9.63 | 8.32
